F-actin modifier = modifiers of F-actin cytoskeleton organization, primary screen, imaging, HUVEC, phalloidin staining, high-content imaging; HUVEC TNFa F-actin phalloidin imaging; inhibition, % at 2 µM; 0.18% of 91,000 active; AID 836, 2007;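 active = inhibition above the batch mean plus 3 SD and confirmed as a hit by visual image inspection, cut at about 30% in these data, passing the limit was not always enough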
PTK2B oligo ant = antagonists of Pyk2 self-association, primary screen, Q293 cells, FERM NanoBiT luminescence, HTS. Protein-tyrosine kinase 2-beta (Homo sapiens), Q14289. active compounds read low. z-score (the deposit names both 25 µM and 10 µM). 0.83% of 99,000 active;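 active = Z-score of -3 or lower, scaled per plate to the spread of control and sample wells; inactive = z-score above -3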;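 note: negative z-score means lost luminescence so less FERM oligomerization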
Target sequence (Q14289 whole entry, looked up): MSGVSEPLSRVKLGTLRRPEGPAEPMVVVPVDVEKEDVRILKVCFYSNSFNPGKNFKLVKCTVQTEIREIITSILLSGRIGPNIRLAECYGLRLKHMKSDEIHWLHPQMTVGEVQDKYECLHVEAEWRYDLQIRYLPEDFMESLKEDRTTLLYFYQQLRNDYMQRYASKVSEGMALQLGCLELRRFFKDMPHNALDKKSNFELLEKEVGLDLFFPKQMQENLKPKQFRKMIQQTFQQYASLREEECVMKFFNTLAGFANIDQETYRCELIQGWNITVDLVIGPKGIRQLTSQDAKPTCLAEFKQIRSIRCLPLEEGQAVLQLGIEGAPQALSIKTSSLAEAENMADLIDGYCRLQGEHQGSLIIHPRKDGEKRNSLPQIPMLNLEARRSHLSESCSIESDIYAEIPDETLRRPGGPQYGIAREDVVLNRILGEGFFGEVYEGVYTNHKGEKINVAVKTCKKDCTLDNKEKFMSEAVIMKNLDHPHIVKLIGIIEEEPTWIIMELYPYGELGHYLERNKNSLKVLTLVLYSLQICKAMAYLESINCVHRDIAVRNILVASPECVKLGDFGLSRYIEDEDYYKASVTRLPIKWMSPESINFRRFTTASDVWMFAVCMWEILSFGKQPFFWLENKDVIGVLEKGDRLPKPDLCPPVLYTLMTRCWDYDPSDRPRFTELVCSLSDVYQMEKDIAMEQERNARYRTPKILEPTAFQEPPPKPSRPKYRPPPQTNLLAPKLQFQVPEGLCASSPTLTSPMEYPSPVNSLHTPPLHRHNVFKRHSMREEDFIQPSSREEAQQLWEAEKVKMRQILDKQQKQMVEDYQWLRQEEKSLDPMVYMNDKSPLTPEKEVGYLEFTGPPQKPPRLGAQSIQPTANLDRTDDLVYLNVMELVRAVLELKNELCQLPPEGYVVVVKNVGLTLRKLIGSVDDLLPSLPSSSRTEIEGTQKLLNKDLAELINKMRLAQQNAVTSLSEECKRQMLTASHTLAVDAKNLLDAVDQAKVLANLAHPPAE
Fibroblast inh = antiproliferative effect on LL 47 fibroblasts – human, LL 47 cells, CellTiter-Glo luminescence, primary screen. LL 47 human lung fibroblast viability, ATP luminescence; active compounds read low. 1.1% of 85,000 active. AID 719, 2007. viability, % at 10 µM;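 active = viability at or below 50% in the single dose screen; inactive = viability above 50%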;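 note: compound exposure lasted 72 h before the ATP readout; 100% = median luminescence of untreated cell-only wells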
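test system = LL 47 human lung fibroblasts | amount = 1,150 fibroblasts seeded per well | medium = 15% FBS in IMEM | times = overnight cell rest, 72 h compound treatment at 37 °C | measured by = CellTiter-Glo luminescence measuring cellular ATP | read-out = viability percentage against median untreated-cell control | benchmarks = cell-only wells, no compound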
Jurkat tox 60K = cytotoxicity toward Jurkat T cells, primary screen, cytotoxicity control, cell-based, Jurkat E6.1, 60K MLSMR library; Jurkat E6.1 viability, ATP luminescence, 48 h; inhibition, % at 4 µM; 1.2% of 56,000 active;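 active = inhibition above the mean inhibition of all tested compounds plus 3 SD, cut at about 28% in these data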
HUVEC prolif 384 = inhibitors of HUVEC proliferation, primary screen, cell-based, 384-well; AID 648, 2007; viability, % at 10 µM (by protocol); 1.1% of 86,000 active; CellTiter-Glo luminescence, 72 h; active compounds read low;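 active = viability at or below 30%; inactive = viability above 30%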;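 note: 100% = median luminescence of DMSO-only cell control wells on each plate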
H69AR inhibit = proliferation blockers of H69AR lung cancer cells, primary screen, cell-based, human, 86K library; H69AR lung tumor viability, ATP luminescence, 72 h; active compounds read low; viability, % at 10 µM; 6% of 85,000 active; AID 598, 2007;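 active = viability at or below 40%; inactive = viability above 40%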;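 note: multidrug resistant small cell line overexpressing MRP-1 efflux transporter; 100% = mean luminescence of untreated control wells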
* marks the source's active call; other numbers are inactive results; / = not tested or not shown. Rows were chosen to be rich in hits. Some 6% of all compounds tested hit in one or more screens of this group.

SMILES | F-actin modifier | PTK2B oligo ant | Fibroblast inh | Jurkat tox 60K | HUVEC prolif 384 | H69AR inhibit
O=C(NCc1ccco1)c1ccc(Cn2c(=O)c3ccccc3n(Cc3cccc(F)c3)c2=O)cc1 | 23 | -0.78 | 66 | / | 49 | 7.7*
Oc1ccccc1N=Nc1nc(-c2ccccc2)c(-c2ccccc2)[nH]1 | -19 | -3.8* | / | / | / | /
CCN(CC)S(=O)(=O)c1ccc(-c2nnc(SCC(=O)Nc3ccc4c(c3)OCO4)o2)cc1 | 14 | 1.8 | 96 | 4 | 64 | 32*
CCOc1ccc(-c2nc(=S)[nH][nH]2)cc1 | 21 | 0.64 | 102 | 2 | 92 | 40*
COc1cc(NC(=O)CN2CCN(S(=O)(=O)c3ccc(C(C)C)cc3)CC2)cc(OC)c1 | 13 | -1.1 | / | 1 | / | /
Cc1cc(C)nc(N2CCCC(C(=O)NCCC3=CCCCC3)C2)n1 (centres undefined) | 3 | 1.6 | 105 | -6 | 104 | 95
CCCOc1ccccc1-n1sc2c(c1=S)-c1cc(OC)cc3c1N(C(=O)C3=O)C2(C)C | 5 | 0.13 | 74 | / | 47 | 1.5*
COc1cccc(Nc2nc(NCC3CCCO3)c3ccccc3n2)c1 (centres undefined) | 6 | -2.6 | 23* | / | 35 | 64
Cc1cc(/C=N\O)c(C)n1-c1ccncc1 | 3 | 0.17 | 99 | / | 93 | 76
Cc1ccc(NC(=O)N2CCC(=O)N2)cc1 | -12 | -0.99 | / | / | / | /
COC(=O)c1ccsc1NC(=O)CN1CCN(Cc2ccc3c(c2)OCO3)CC1 | -18 | -0.75 | / | / | / | /
COc1cc(CNc2ccc(C)c(C)c2)cc(OC)c1OC | / | -0.32 | / | 88* | 56 | 19*
Cc1ccccc1C(=O)N/N=C/c1ccc([N+](=O)[O-])s1 | 16 | -0.47 | 64 | / | 7.2* | 21*
Cc1cc(N2CCN(C/C=C/c3ccccc3)CC2)n2ncnc2n1 | / | 0.19 | 97 | 37* | 106 | 69
CCOC(=O)c1ccccc1NC(=O)c1ccccc1N(C)S(C)(=O)=O | 1 | -0.59 | 95 | -5 | 97 | 80
COc1cccc(-c2nnc(NC(C)=O)o2)c1 | / | / | 98 | -1 | 100 | 102
COc1ccc(-c2cc(C(=O)O)c3c(C)nn(-c4ccccn4)c3n2)cc1 | 0 | / | 103 | / | 97 | 93
Cc1nc(NC2=NCN(CCN3CCOCC3)CN2)nc2c(C)cccc12 | 4 | / | 80 | 0 | 91 | 87
CCOC(=O)C1=C(C)OC(N)=C(C#N)C1c1c(C)nn(-c2ccc(C)cc2)c1Cl (centres undefined) | 0 | / | 96 | / | 86 | 89
C=CCOc1ccc(/C(O)=C2/C(=O)C(=O)N(CCCn3ccnc3)C2c2cccs2)cc1 (centres undefined) | -1 | -0.51 | / | -6 | 93 | 49
COc1ccc(NC(=O)c2cnc3ccccn3c2=O)cc1OC | / | / | 101 | -6 | 102 | 78
CC1=C(C(=O)OCc2ccc3c(c2)OCO3)C(c2ccc(Cl)cc2)NC(=O)N1 (centres undefined) | -50 | -3.2* | 53 | 78* | 27* | 29*
Cc1cccnc1Nc1nc(-c2ccc(O)cc2O)cs1 | / | 0.49 | 84 | -7 | 14* | 8.0*
Cc1ccccc1CS(=O)(=O)CCC(=O)NCc1ccccn1 | 3 | 0.59 | 105 | 5 | 89 | 94
Cc1cccc(Nc2nc(-c3ccccn3)cs2)n1 | -47 | -0.14 | 69 | 3 | 60 | 3.9*
SMILES | F-actin modifier | PTK2B oligo ant | Fibroblast inh | Jurkat tox 60K | HUVEC prolif 384 | H69AR inhibit
COc1ccc(-c2c3c(=O)n(C)c(=O)n(C)c3cn2C2CCCCC2)cc1 | -21 | -0.69 | 84 | 7 | 86 | 20*
Cn1cccc1Cc1nnc(SCC(=O)Nc2nc3ccccc3s2)n1CCc1ccccc1 | -20 | -0.21 | 76 | 1 | 43 | 5.4*
COc1ccccc1N1CCN(C(=O)c2ccc(Cl)c(S(=O)(=O)NCc3ccco3)c2)CC1 | -13 | 0.06 | 68 | / | 55 | 23*
O=C(CN(C(=O)c1ccc2c(c1)OCCO2)c1ccccc1)NCC1CCCO1 (centres undefined) | 19 | 0.13 | 104 | 0 | 93 | 84
Oc1ccc(CN2CCc3ccccc3C2)c2cccnc12 | 18 | -0.36 | 13* | / | 44 | 38*
Cc1nn(-c2ccccc2)c2c1C(=O)N(Cc1ccccc1)C(=O)C(C)(C)C2 | 3 | -1.7 | 89 | / | 98 | 52
CCc1ccc(OCC(=O)Nc2ccc(S(=O)(=O)N3CCCC3)cc2)c(Br)c1 | 14 | 0.52 | 104 | / | 61 | 30*
CCOC(=O)c1sc(=NC(=O)c2ccc(OC)c(OC)c2)n(C)c1C | 17 | 0.92 | 97 | 4 | 77 | 20*
COc1cc(/C=C2/C(=N)N3C=CSC3=NC2=O)ccc1OCCCOc1cc(C)ccc1C | 4 | 0 | 70 | / | 15* | 19*
O=C(/C=C/Sc1ccccc1)c1ccccc1 | / | -1.1 | 8.3* | / | 45 | 2.2*
OCc1ccc(O)c2ncccc12 | -31 | -0.1 | 28* | / | 112 | 22*
CS(=O)(=O)N(CC(=O)N/N=C/c1cccs1)c1cccc(Cl)c1Cl | -24 | -0.48 | / | / | / | /
COc1ccccc1-c1cn(S(=O)(=O)c2ccc(F)cc2)nc1N | -6 | 0.71 | 103 | 8 | 96 | 81
Cc1ccc(Cl)cc1N1CCN(C(=O)CN(C2CCCCC2)S(C)(=O)=O)CC1 | -6 | -0.42 | 93 | / | 88 | 73
N#CC1(Cc2ccc(Cl)cc2)c2ccccc2C=CN1C(=O)c1ccccc1 (centres undefined) | 1 | 1.1 | / | / | / | /
CCOC(=O)CN1C(=O)C(Sc2n[nH]c(-c3ccccc3)n2)CCc2ccccc21 (centres undefined) | 4 | 0.15 | / | / | / | /
O=C(NCc1cccnc1)c1noc2c1CCCC2 | / | -0.66 | 100 | 6 | 102 | 102
COc1ccc(Nc2nc(C)cc(C)c2C(N)=O)c(OC)c1 | -3 | 0.42 | 94 | -2 | 87 | 103
CC(C)CCn1cnc2c(c1=O)c1nc3ccccc3nc1n2Cc1ccc2c(c1)OCO2 | 10 | 0.08 | 88 | 0 | 86 | 30*
CCOC(=O)c1ccccc1NC(=O)c1ccc(N(C)S(C)(=O)=O)cc1 | -5 | -0.8 | 51 | 1 | 41 | 27*
Cc1cc(O)ccc1Nc1nc2ccccc2nc1Nc1ccc(O)cc1C | / | -1.4 | 89 | -3 | 74 | 77
CC(C)(C)OC(=O)N1CCC(c2cc(=O)n3[nH]c(-c4ccc(Cl)cc4)cc3n2)CC1 | 0 | / | 76 | / | 73 | 11*
CCOc1ccc(S(=O)(=O)NCc2ccncc2)cc1 | / | 0.36 | 106 | / | 69 | 84
CNC(=O)C1C(=S)NC(N)=C(C#N)C1c1ccccc1 (centres undefined) | 14 | 1.2 | / | / | / | /

Source: PubChem BioAssay (several laboratories)
